Test results published in ChEMBL document CHEMBL3804782, “Targeting the BACE1 Active Site Flap Leads to a Potent Inhibitor That Elicits Robust Brain Aβ Reduction in Rodents” (ACS Med Chem Lett, 2016).
Calls of active or inactive are those of the source. The calls are words filed in the database; no cut-off is given here.

Legend:
[1] = target: Beta-secretase 1 (Homo sapiens, UniProt P56817); test: Inhibition of BACE1 in human H4 cells expressing APP751 Swedish mutant assessed as inhibition of amyloid beta 40 or amyloid beta 42 production incubated for 19 hrs by microplate reader analysis; assay type: cell-based
Chain of Beta-secretase 1 (P56817 whole entry): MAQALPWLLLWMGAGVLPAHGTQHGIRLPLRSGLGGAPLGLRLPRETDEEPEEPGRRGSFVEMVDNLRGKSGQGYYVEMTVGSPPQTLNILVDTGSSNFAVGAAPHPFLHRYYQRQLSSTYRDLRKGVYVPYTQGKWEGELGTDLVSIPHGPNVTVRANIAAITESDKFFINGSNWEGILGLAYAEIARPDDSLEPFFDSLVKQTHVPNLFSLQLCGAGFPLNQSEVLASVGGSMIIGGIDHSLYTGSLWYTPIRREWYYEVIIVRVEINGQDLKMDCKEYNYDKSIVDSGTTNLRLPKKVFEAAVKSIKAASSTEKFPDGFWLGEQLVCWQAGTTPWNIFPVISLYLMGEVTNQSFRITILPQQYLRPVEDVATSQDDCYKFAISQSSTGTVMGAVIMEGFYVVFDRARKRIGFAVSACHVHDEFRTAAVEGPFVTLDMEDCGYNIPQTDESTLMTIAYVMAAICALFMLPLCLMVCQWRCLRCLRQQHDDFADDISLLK

[2] = Metabolic stability in mouse liver microsomes assessed as parent compound remaining at 0.5 uM after 10 mins; assay type: ADME; conditions: read-out: Stability
[3] = Metabolic stability in rat liver microsomes assessed as parent compound remaining at 0.5 uM after 10 mins; assay type: ADME; conditions: read-out: Stability
[4] = Metabolic stability in human liver microsomes assessed as parent compound remaining at 0.5 uM after 10 mins; assay type: ADME; conditions: read-out: Stability
[5] = Plasma protein binding in rat at 1 to 10 mg/kg, po measured at 5 hrs post dose; assay type: ADME, organism-based; conditions: read-out: PPB (converted)
[6] = tested on: Salmonella typhimurium; test: Mutagenicity in Salmonella typhimurium by Ames test; assay type: toxicity, organism-based; conditions: salmonella enterica subsp. enterica serovar typhimurium
[7] = tested on: Rattus norvegicus; test: Antialzheimer activity in rat assessed as reduction in amyloid beta level in brain at 30 mg/kg, po measured at 5 hrs post dose by ELISA; assay type: functional, organism-based
[8] = target: T1, Cytochrome P450 3A4 (Homo sapiens, UniProt P08684); test: Inhibition of CYP3A4 (unknown origin) expressed in baculovirus infected insect cells using BFC as susbtrate incubated for 45 mins by plate reader analysis in presence of NADP+; assay type: ADME
T1 sequence (P08684 whole entry): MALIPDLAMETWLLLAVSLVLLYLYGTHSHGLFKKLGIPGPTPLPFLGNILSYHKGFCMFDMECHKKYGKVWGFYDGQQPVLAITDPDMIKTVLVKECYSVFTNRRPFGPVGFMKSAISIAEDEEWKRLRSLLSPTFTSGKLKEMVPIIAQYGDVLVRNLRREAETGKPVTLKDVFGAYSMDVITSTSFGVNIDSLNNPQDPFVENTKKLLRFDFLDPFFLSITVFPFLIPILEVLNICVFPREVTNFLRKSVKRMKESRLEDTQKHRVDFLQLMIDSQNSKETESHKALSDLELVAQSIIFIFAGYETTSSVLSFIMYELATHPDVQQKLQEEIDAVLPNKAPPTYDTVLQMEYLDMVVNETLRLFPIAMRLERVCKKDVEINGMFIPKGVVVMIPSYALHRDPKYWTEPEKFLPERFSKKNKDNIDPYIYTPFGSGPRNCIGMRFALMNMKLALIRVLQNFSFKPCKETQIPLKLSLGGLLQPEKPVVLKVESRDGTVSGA

[9] = Drug level in rat brain at 1 mg/kg, po after 5 hrs; assay type: ADME, organism-based; conditions: read-out: Drug uptake
Outline: (§1)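 Female rats given a single oral dose in PEG-400/EtOH/Tween 80 (84:15:1). Plasma and brain were collected 5 h postdose, 5 rats per dose, to measure drug exposure and brain Aβ levels. Values are means (n = 5) with SD.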

[10] = Ratio of drug level in rat brain to plasma at 10 mg/kg, po after 5 hrs; assay type: ADME, organism-based; conditions: read-out: BPR; outline: as §1
[11] = tested on: Plasma; test: Free plasma concentration in rat at 1 to 10 mg/kg, po measured at 5 hrs post dose; assay type: ADME, organism-based; conditions: in vivo
[12] = target: T1, Cytochrome P450 3A4; test: Inhibition of CYP3A4 (unknown origin) expressed in baculovirus infected insect cells using benzyloxyresorufin as susbtrate incubated for 45 mins by plate reader analysis in presence of NADP+; assay type: ADME
[13] = target: Cytochrome P450 2C9 (Homo sapiens, UniProt P11712); test: Inhibition of CYP2C9 (unknown origin) expressed in baculovirus infected insect cells using MFC as susbtrate incubated for 45 mins by plate reader analysis in presence of NADP+; assay type: ADME
Chain of Cytochrome P450 2C9 (P11712 whole entry): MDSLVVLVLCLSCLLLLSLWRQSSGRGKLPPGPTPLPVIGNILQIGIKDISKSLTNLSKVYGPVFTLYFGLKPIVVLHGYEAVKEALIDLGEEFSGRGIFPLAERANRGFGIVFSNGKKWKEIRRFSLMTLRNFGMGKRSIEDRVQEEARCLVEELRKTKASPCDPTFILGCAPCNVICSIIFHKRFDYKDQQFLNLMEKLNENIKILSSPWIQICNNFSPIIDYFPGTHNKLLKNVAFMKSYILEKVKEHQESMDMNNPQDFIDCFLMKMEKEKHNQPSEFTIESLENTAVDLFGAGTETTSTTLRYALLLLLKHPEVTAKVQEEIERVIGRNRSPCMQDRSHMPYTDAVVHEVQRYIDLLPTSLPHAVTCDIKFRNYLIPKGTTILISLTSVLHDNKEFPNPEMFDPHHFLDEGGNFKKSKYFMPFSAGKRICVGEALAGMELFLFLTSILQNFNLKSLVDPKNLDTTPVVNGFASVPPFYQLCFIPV

[14] = tested on: Rattus norvegicus; test: Antialzheimer activity in rat assessed as total plasma concentration required for reduction in amyloid beta (1 to 42) level in brain at 1 to 10 mg/kg, po measured at 5 hrs post dose; assay type: functional, organism-based
[15] = target: T2, Cytochrome P450 1A2 (Homo sapiens, UniProt P05177); test: Inhibition of CYP1A2 (unknown origin) expressed in baculovirus infected insect cells using CEC as susbtrate incubated for 45 mins by plate reader analysis in presence of NADP+; assay type: ADME
T2 sequence (P05177 whole entry): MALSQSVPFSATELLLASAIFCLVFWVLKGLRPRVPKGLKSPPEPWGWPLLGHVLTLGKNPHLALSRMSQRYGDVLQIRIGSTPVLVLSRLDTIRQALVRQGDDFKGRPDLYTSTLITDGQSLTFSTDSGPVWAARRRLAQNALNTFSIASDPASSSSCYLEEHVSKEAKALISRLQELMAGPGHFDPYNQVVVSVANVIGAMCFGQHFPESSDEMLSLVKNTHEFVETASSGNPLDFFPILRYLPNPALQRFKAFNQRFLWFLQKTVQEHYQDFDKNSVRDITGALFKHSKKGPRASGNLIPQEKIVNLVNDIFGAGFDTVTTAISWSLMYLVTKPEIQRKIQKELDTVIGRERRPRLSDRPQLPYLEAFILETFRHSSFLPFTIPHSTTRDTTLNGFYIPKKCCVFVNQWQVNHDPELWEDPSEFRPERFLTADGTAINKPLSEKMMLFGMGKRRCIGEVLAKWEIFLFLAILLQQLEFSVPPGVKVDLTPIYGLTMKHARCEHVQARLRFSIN

[16] = Ratio of drug level in rat brain to plasma at 1 mg/kg, po after 5 hrs; assay type: ADME, organism-based; conditions: read-out: BPR; outline: as §1
[17] = tested on: Plasma; test: Drug metabolism in mouse plasma assessed as (4S,6S)-4-(5-amino-2,3-difluorophenyl)-6-(3,5-dimethylisoxazol-4-yl)-4-methyl-5,6-dihydro-4H-1,3-thiazin-2-amine formation at 10 mg/kg, po after 3 hrs; assay type: ADME, organism-based; conditions: in vivo
[18] = tested on: Rattus norvegicus; test: Antialzheimer activity in po dosed rat assessed as reduction in total amyloid beta level in brain measured at 5 hrs post dose by ELISA; assay type: functional, organism-based; outline: as §1
[19] = tested on: Rattus norvegicus; test: Antialzheimer activity in po dosed rat assessed as reduction in amyloid beta (1 to 42) level in brain measured at 5 hrs post dose by ELISA; assay type: functional, organism-based; outline: as §1
[20] = Drug level in rat brain at 3 mg/kg, po after 5 hrs; assay type: ADME, organism-based; conditions: read-out: Drug uptake; outline: as §1
[21] = Plasma concentration in rat at 10 mg/kg, po after 5 hrs; assay type: ADME, organism-based; outline: as §1
[22] = tested on: Mus musculus; test: Antialzheimer activity in mouse assessed as reduction in amyloid beta 42 level in brain at 10 mg/kg, po by ELISA relative to control; assay type: functional
[23] = target: Cytochrome P450 2D6 (Homo sapiens, UniProt P10635); test: Inhibition of CYP2D6 (unknown origin) expressed in baculovirus infected insect cells using AMMC as susbtrate incubated for 45 mins by plate reader analysis in presence of NADP+; assay type: ADME
Chain of Cytochrome P450 2D6 (P10635 whole entry): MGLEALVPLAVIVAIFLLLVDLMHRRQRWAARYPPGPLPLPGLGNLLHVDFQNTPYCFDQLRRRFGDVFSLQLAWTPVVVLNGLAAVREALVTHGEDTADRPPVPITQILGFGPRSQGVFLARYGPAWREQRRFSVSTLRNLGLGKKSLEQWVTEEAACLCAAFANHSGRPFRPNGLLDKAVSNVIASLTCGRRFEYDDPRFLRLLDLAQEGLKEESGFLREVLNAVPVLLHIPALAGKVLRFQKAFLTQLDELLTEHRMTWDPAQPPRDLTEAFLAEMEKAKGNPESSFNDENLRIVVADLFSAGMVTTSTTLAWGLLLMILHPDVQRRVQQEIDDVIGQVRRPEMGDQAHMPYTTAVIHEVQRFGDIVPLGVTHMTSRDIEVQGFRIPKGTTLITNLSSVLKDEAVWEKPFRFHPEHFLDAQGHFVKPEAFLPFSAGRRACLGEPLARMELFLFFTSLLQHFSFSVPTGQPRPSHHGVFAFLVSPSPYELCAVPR

[24] = Drug level in rat brain at 10 mg/kg, po after 5 hrs; assay type: ADME, organism-based; conditions: read-out: Drug uptake; outline: as §1
[25] = tested on: Rattus norvegicus; test: Antialzheimer activity in rat assessed as free drug concentration in plasma required for reduction in amyloid beta (1 to 42) level in brain at 1 to 10 mg/kg, po measured at 5 hrs post dose; assay type: functional, organism-based
[26] = Plasma concentration in rat at 3 mg/kg, po after 5 hrs; assay type: ADME, organism-based; outline: as §1
[27] = target: T3, Cytochrome P450 2C8 (Homo sapiens, UniProt P10632); test: Inhibition of CYP2C8 (unknown origin); assay type: ADME
T3 sequence (P10632 whole entry): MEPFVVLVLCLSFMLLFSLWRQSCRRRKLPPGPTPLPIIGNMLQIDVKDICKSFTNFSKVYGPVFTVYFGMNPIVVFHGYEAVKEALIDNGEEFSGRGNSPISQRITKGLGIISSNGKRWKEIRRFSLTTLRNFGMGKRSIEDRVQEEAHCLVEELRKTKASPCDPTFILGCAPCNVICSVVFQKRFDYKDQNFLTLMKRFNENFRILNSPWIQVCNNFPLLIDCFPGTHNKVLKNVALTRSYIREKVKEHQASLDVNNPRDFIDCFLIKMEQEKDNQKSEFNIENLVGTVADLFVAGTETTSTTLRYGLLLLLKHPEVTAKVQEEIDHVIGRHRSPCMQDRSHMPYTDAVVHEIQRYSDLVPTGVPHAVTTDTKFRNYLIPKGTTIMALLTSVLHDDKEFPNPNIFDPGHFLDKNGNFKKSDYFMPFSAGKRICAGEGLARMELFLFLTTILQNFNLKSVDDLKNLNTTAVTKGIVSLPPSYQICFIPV

[28] = Plasma concentration in rat at 1 mg/kg, po after 5 hrs; assay type: ADME, organism-based; outline: as §1
[29] = target: Cytochrome P450 2C19 (Homo sapiens, UniProt P33261); test: Inhibition of CYP2C19 (unknown origin) expressed in baculovirus infected insect cells using CEC as susbtrate incubated for 45 mins by plate reader analysis in presence of NADP+; assay type: ADME
Chain of Cytochrome P450 2C19 (P33261 whole entry): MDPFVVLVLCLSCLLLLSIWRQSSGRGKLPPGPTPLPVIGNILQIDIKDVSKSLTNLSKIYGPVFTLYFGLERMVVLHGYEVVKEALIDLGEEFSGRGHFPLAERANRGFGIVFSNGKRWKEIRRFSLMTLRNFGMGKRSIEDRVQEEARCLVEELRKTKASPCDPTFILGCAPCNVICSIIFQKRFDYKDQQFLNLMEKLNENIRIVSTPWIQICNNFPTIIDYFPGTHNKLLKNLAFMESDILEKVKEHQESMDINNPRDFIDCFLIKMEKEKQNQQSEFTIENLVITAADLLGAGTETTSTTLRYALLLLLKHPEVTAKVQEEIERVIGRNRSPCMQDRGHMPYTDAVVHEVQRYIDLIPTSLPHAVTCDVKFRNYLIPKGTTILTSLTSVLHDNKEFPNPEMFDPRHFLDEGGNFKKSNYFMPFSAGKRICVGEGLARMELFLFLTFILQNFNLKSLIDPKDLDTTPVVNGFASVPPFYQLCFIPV

[30] = tested on: Rattus norvegicus; test: Antialzheimer activity in po dosed rat assessed as reduction in amyloid beta (1 to 40) level in brain measured at 5 hrs post dose by ELISA; assay type: functional, organism-based; outline: as §1
[31] = Ratio of drug level in rat brain to plasma at 3 mg/kg, po after 5 hrs; assay type: ADME, organism-based; conditions: read-out: BPR; outline: as §1

## Cc1oncc1[C@]1(C)C[C@@H](c2cc(-c3cncnc3)c(F)cc2F)N=C(N)S1 (racemic)
[1]
  IC50: 180 nM

## Cc1noc(C)c1[C@@H]1C[C@@](C)(c2cccc(NC(=O)c3ccc(Cl)cn3)c2F)N=C(N)S1
[2]
  remaining at 10 min, 0.5 µM: 38%
[3]
  remaining at 10 min, 0.5 µM: 43%
[4]
  remaining at 10 min, 0.5 µM: 38%
[1]
  IC50: 160 nM

## Cc1noc(C)c1[C@@H]1C[C@@](C)(c2cc(N)cc(F)c2F)N=C(N)S1
[5]
  fraction unbound at 5 h: 0.05
[6]
  Activity: Non-toxic

## Cc1noc(C)c1[C@@H]1C[C@@H](c2cc(-c3cncnc3)c(F)cc2F)N=C(N)S1
[1]
  IC50: 70 nM

## Cc1noc(C)c1[C@@H]1C[C@@](C)(c2cc(NC(=O)c3ccc(Cl)cn3)cc(F)c2F)N=C(N)S1
[2]
  remaining at 10 min, 0.5 µM: 58%
[3]
  remaining at 10 min, 0.5 µM: 63%
[4]
  remaining at 10 min, 0.5 µM: 87%
[1]
  IC50: 0.7 nM

## COc1ccc([C@@H]2C[C@@H](c3cc(-c4cncnc4)c(F)cc3F)N=C(N)S2)cc1OC
[1]
  IC50: 290 nM

## Cc1noc(C)c1[C@@H]1C[C@@](C)(c2cc(NC(=O)c3ccc(Cl)cn3)c(F)cc2F)N=C(N)S1
[2]
  remaining at 10 min, 0.5 µM: 75%
[3]
  remaining at 10 min, 0.5 µM: 76%
[4]
  remaining at 10 min, 0.5 µM: 78%
[1]
  IC50: 31 nM

## Cc1noc(C)c1[C@@H]1C[C@@](C)(c2cc(-c3cncnc3)c(F)cc2F)N=C(N)S1
[2]
  remaining at 10 min, 0.5 µM: 48%
[3]
  remaining at 10 min, 0.5 µM: 49%
[7]
  inhibition: Active
[4]
  remaining at 10 min, 0.5 µM: 23%

## Cc1noc(C)c1[C@@H]1C[C@@H](c2cc(NC(=O)c3ccc(Cl)cn3)ccc2F)N=C(N)S1
[1]
  IC50: 5 nM

## Cc1noc(C)c1[C@@H]1C[C@@](C)(c2cc(F)cc(NC(=O)c3ccc(Cl)cn3)c2)N=C(N)S1
[2]
  remaining at 10 min, 0.5 µM: 13%
[3]
  remaining at 10 min, 0.5 µM: 26%
[4]
  remaining at 10 min, 0.5 µM: 39%
[1]
  IC50: 2.3 nM

## COc1cnc(C(=O)Nc2cc(F)c(F)c([C@]3(C)C[C@@H](c4c(C)noc4C)SC(N)=N3)c2)cn1
[8]
  IC50: > 20000 nM
[9]
  concentration at 5 h: 67 nM
[10]
  Kp at 5 h: 0.3
[11]
  Cp(f): 13 nM
[2]
  remaining at 10 min, 0.5 µM: 74%
[12]
  IC50: > 20000 nM
[13]
  IC50: > 20000 nM
[14]
  EC50: 260 nM
[15]
  IC50: > 20000 nM
[16]
  Kp at 5 h: 0.44
[17]
  Drug metabolism: metabolite_detected
[18]
  inhibition: Dose-dependent effect
[3]
  remaining at 10 min, 0.5 µM: 69%
[19]
  inhibition: Dose-dependent effect
[20]
  concentration at 5 h: 160 nM
[4]
  remaining at 10 min, 0.5 µM: 81%
[21]
  concentration at 5 h: 1500 nM
[22]
  inhibition in vivo at 10 mg/kg: 85%
[23]
  IC50: > 20000 nM
[24]
  concentration at 5 h: 420 nM
[25]
  EC50: 13 nM
[26]
  concentration at 5 h: 360 nM
[27]
  IC50: 5000 nM
[28]
  concentration at 5 h: 150 nM
[29]
  IC50: > 20000 nM
[30]
  inhibition: Dose-dependent effect
[31]
  Kp at 5 h: 0.46
[1]
  IC50: 0.9 nM

## Cc1noc(C)c1[C@]1(C)C[C@@H](c2cc(-c3cncnc3)c(F)cc2F)N=C(N)S1 (relative stereo)
[1]
  IC50: 3700 nM

## COc1ccc([C@@H]2C[C@@H](c3cccc(-c4cncnc4)c3)N=C(N)S2)cc1OC
[1]
  IC50: 1100 nM
